Active and inactive are the calls of the source. No cut-off for these calls is given here.

These results are taken from ChEMBL document CHEMBL4765233, “From Lead to Drug Candidate: Optimization of 3-(Phenylethynyl)-1H-pyrazolo[3,4-d]pyrimidin-4-amine Derivatives as Agents for the Treatment of Triple Negative Breast Cancer” (J Med Chem, 2016).

For series [1], the system named is MDA-MB-231. The experiment in a line: Induction of apoptosis in human MDA-MB-231 cells assessed as early apoptotic cells at 0.1 uM incubated for 24 hrs by annexin V-FITC and propidium iodide staining based flow cytometry analysis (reference value: 2 %). The class given is functional.
The test system of series [2] is MDA-MB-231. Kind of series: Inhibition of Fra1 phosphorylation in human MDA-MB-231 cells at >0.03 uM incubated for 20 hrs by Western blot analysis. The class given is functional, cell-based. To be noted: dose microM >0.03, time 20.0 hrs. In short, it runs like this: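 MDA-MB-231 cells treated with a series of concentrations for 20 h at 37 °C. Cells washed with ice-cold saline and lysed in RIPA buffer with protease cocktail. Lysates cleared at 12000 rpm for 10 min at 4 °C and protein quantified by Bradford. Equal protein separated by SDS-PAGE, transferred to PVDF and probed with antibodies.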
For orientation: Immunoblotting shows a protein as a band on a membrane.

Series [3] is described as follows: Metabolic stability in mouse liver microsomes assessed as parent compound remaining at 1 uM measured after 60 mins in presence of NADPH by HPLC-MS/MS analysis. The class given is ADME, Microsome. As to conditions: read-out: Stabilty. The method, boiled down:
(§1)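 Compound at 1 μM incubated with 0.5 mg/mL liver microsomes and 1 mM NADPH. Samples taken at 0, 10, 15, 30, 45 and 60 min and quenched with acetonitrile. After centrifugation, supernatant analysed by HPLC-MS/MS, with percent parent remaining relative to the 0 min area.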
Background: Liver microsomes are vesicles of endoplasmic reticulum, rich in cytochrome P450 enzymes.

For series [4], the system named is MDA-MB-231. Kind of series: Induction of apoptosis in human MDA-MB-231 cells assessed as live cells at 0.01 uM incubated for 24 hrs by annexin V-FITC and propidium iodide staining based flow cytometry analysis (reference value: 96.95 %). It counts as functional. In general terms: Flow cytometry measures light scatter and fluorescence of single cells or particles in a stream.

The target of series [5] is Ribosomal protein S6 kinase alpha-1 (Homo sapiens, UniProt Q15418). Kind of series: Inhibition of human full length recombinant RSK1 using KKKNRTLSVA as substrate incubated for 40 mins in presence of [gamma33P-ATP] by radiometric scintillation counting analysis. In short, it runs like this:
(§2)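 Radiometric kinase assay run as an external profiling service, with ATP at the Km of each kinase. IC50 values are means of two independent experiments.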

In series [6] the target is Receptor tyrosine-protein kinase erbB-2 (Homo sapiens, UniProt P04626, G778D). The experiment in a line: Inhibition of human recombinant ERBB2 G778D mutant (676 to end residues) using poly(Glu,Tyr)4:1 as substrate incubated for 40 mins in presence of [gamma33P-ATP] by radiometric scintillation counting analysis.
In another series the test system is MDA-MB-435. Kind of series: Antitumor activity against human MDA-MB-435 cells xenografted in SCID mouse assessed as tumor growth inhibition at 40 mg/kg, po QD for 21 days and measured every 3 days. As to conditions: MDA-MB-435, po, 504 h, time 21 day. It counts as functional. The method, boiled down: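 SCID mice (5−6 weeks) injected subcutaneously with 100 μL of cells at 5 × 10^7/mL. At 150−200 mm3 mice randomized, 6 per group. Oral compounds given in water with 25% PEG400 plus 5% DMSO; paclitaxel given 10 mg/kg/week iv. Tumor volume a×b²/2 and body weight measured every 3 days. Inhibition rate (c−d)/c×100% against vehicle control.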

The test system of another series is ZR-75-1. Kind of series: Antiproliferative activity against human ZR-75-1 cells assessed as reduction in cell viability incubated for 72 hrs by MTT assay. As to conditions: ZR-75-1, 72 h. The class given is functional, cell-based. The method, boiled down: (§3)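 MTT viability assay. ATCC cell lines were grown in designated medium with 10% FBS at 37 °C, 5% CO2. Cells seeded at 1500−30000 per well and incubated 24 h, then exposed to compound (0−10 μg/mL) for 72 h. MTT added for 2−4 h. Formazan dissolved in DMSO (adherent) or acidified SDS overnight (suspension), absorbance read at 570 nm. Triplicates; IC50 calculated.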

The next series relates to PLC-PRF-5. The experiment in a line: Antiproliferative activity against human PLC-PRF-5 cells assessed as reduction in cell viability incubated for 72 hrs by MTT assay. The class given is functional, cell-based. As to conditions: PLC-PRF-5, 72 h. In short, it runs like this: as §3
Series [7] is described as follows: Toxicity in SCID mouse xenografted with MDA-MB-231 cells assessed as change in body weight at 40 mg/kg, po qd for 15 days and measured every 3 days. To be noted: in vivo, 360 h, dose 40 mg/kg/day, time 15 day. The class given is organism-based.
Another series relates to HepG2. Kind of series: Antiproliferative activity against human HepG2 cells assessed as reduction in cell viability incubated for 72 hrs by MTT assay. The class given is ADME, cell-based. As to conditions: HepG2, 72 h.
For series [8], the system named is MDA-MB-231. Kind of series: Induction of apoptosis in human MDA-MB-231 cells assessed as necrotic cells at 0.03 uM incubated for 24 hrs by annexin V-FITC and propidium iodide staining based flow cytometry analysis (reference value: 0.2 %). The class given is functional.
Series [9] relates to MDA-MB-231. The experiment in a line: Induction of apoptosis in human MDA-MB-231 cells xenografted in SCID mouse assessed as increase in cleaved caspase-3 level in tumor tissue at 40 mg/kg, po QD for 21 days by immunohistochemical analysis. The class given is functional, organism-based. As to conditions: dose 40.0 mg/kg/day, time 21.0 day. The method, boiled down: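 SCID mice carried subcutaneous MDA-MB-231 xenografts (5 × 10^6 cells in 100 μL). Oral dosing in water with 25% PEG400 and 5% DMSO began at 150–200 mm3. Tumours were removed at the end of study, formalin-fixed and paraffin-embedded, then immunostained.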

In series [10] the test system is MDA-MB-231. The experiment in a line: Induction of apoptosis in human MDA-MB-231 cells assessed as early apoptotic cells at 0.01 uM incubated for 24 hrs by annexin V-FITC and propidium iodide staining based flow cytometry analysis (reference value: 2 %). The class given is functional.
The nature of series [11]: Metabolic stability in human liver microsomes assessed as parent compound remaining at 1 uM measured after 60 mins in presence of NADPH by HPLC-MS/MS analysis. It counts as ADME, Microsome. To be noted: read-out: Stabilty. The method, boiled down: as §1
Series [12] in a line: Acute toxicity in male Sprague-Dawley rat assessed as increase in body weight at 200 mg/kg, po administered as single dose measured after day 9 and monitored every 3 days. As to conditions: in vivo, 72 h, time >9 day. It counts as organism-based. In short, it runs like this: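 Sprague-Dawley rats (n = 3) received a single oral dose of 200 mg/kg in sterile water with 25% (v/v) PEG400 plus 5% DMSO. Behaviour and side effects were monitored daily, and average body weight was measured every 3 days.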

The nature of series [13]: Acute toxicity in Sprague-Dawley rat assessed as histopathological changes in lungs at 100 mg/kg, po administered as single dose measured after 24 hrs by H and E staining based light microscope analysis. It counts as organism-based. To be noted: in vivo. The method, boiled down: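 Sprague-Dawley rats received a single oral dose of 100 mg/kg in sterile water with 25% (v/v) PEG400 plus 5% DMSO. Organs were examined by histology and immunohistochemistry for pathological changes. Behaviour and side effects were checked daily.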

Series [14] can be described thus: AUC (0 to t) in Sprague-Dawley rat at 10 mg/kg, po administered via gavage by LC-MS analysis. The class given is ADME, organism-based. Further details: dose 10 mg/kg. To be noted: in vivo.
Series [15] has as its target BDNF/NT-3 growth factors receptor (Homo sapiens, UniProt Q16620). The experiment in a line: Inhibition of human recombinant TRKB (455 to end residues) using poly(Glu,Tyr)4:1 as substrate incubated for 40 mins in presence of [gamma33P-ATP] by radiometric scintillation counting analysis.
Series [16] has as its target Ribosomal protein S6 kinase alpha-3 (Homo sapiens, UniProt P51812). Kind of series: Inhibition of human recombinant RSK2 (2 to end residues) using KKKNRTLSVA as substrate incubated for 40 mins in presence of [gamma33P-ATP] by radiometric scintillation counting analysis. In short, it runs like this:
as §2

The subject of series [17] is MDA-MB-231. Kind of series: Induction of apoptosis in human MDA-MB-231 cells assessed as live cells at 0.1 uM incubated for 24 hrs by annexin V-FITC and propidium iodide staining based flow cytometry analysis (reference value: 96.95 %). It counts as functional.

Receptor tyrosine-protein kinase erbB-2, sequence (P04626 23-1255 G778D limits assumed): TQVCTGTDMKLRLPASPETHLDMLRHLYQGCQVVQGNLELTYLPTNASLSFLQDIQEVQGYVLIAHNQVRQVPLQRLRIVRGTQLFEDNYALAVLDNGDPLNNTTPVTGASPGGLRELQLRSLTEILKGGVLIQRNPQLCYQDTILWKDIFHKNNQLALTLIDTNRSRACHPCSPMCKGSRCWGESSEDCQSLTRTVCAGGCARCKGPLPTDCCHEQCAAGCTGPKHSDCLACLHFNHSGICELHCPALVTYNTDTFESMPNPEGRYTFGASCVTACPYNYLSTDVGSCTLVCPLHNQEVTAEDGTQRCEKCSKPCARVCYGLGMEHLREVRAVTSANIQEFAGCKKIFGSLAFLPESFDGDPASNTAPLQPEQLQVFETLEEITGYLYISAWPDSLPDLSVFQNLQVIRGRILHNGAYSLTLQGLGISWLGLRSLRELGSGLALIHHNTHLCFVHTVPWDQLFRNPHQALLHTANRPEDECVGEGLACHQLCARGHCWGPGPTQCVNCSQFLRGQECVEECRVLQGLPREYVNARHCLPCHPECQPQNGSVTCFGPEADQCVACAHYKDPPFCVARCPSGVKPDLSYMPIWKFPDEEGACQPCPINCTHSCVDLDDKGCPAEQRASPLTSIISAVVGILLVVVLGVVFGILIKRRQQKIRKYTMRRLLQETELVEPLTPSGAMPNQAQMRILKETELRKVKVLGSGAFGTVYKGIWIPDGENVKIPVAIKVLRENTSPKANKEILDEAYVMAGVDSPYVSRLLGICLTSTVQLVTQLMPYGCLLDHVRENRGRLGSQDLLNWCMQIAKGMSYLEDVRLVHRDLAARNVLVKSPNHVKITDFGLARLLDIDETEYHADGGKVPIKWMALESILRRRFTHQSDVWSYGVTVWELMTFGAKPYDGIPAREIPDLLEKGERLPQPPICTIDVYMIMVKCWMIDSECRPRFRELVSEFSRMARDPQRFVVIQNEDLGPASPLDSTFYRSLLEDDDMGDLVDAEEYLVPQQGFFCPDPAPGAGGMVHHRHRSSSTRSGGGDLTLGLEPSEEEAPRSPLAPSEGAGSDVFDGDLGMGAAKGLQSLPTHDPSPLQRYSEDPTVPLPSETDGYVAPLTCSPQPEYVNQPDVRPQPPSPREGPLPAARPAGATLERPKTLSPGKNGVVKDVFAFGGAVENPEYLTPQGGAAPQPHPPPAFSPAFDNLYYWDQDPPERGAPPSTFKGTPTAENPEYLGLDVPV
Ribosomal protein S6 kinase alpha-1, sequence (Q15418 whole entry): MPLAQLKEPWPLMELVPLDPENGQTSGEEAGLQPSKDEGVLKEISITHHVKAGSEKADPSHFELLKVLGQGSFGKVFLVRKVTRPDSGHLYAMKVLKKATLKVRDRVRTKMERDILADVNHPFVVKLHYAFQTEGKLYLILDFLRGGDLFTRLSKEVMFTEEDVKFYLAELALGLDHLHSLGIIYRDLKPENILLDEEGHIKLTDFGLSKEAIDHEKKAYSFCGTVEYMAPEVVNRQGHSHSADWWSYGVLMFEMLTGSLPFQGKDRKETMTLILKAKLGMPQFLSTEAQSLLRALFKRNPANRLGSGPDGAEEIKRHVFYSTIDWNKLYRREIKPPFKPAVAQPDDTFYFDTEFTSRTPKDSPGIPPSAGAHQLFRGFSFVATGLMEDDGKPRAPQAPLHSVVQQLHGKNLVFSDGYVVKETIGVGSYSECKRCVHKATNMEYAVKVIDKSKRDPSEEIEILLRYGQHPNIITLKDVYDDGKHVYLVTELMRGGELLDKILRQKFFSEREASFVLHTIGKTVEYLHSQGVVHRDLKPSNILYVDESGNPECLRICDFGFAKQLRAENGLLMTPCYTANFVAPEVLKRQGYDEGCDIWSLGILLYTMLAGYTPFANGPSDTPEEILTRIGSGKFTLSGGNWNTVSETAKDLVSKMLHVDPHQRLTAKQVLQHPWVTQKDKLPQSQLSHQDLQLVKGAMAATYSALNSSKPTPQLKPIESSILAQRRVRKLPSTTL
BDNF/NT-3 growth factors receptor, sequence (Q16620 whole entry): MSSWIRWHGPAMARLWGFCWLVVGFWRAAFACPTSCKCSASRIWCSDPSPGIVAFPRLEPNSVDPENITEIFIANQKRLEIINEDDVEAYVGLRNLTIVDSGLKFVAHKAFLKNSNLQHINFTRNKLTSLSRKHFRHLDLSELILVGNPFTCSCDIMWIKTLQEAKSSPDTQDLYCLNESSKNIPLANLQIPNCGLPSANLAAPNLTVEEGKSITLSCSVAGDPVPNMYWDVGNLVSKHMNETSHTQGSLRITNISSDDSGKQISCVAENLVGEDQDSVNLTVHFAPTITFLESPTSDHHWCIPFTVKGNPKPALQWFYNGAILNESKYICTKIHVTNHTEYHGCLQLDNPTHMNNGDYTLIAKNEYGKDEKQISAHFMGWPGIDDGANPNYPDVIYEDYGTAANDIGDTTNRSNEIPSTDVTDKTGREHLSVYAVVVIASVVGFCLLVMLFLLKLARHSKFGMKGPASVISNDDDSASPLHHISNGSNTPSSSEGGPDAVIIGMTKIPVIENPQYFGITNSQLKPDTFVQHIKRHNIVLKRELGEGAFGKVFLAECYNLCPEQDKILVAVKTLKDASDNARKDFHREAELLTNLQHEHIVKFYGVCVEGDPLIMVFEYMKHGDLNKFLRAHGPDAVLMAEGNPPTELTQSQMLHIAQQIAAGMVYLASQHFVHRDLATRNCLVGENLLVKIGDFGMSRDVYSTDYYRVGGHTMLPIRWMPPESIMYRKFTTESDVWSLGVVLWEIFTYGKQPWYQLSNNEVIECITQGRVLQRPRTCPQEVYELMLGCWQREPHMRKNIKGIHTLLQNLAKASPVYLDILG
Ribosomal protein S6 kinase alpha-3, sequence (P51812 whole entry): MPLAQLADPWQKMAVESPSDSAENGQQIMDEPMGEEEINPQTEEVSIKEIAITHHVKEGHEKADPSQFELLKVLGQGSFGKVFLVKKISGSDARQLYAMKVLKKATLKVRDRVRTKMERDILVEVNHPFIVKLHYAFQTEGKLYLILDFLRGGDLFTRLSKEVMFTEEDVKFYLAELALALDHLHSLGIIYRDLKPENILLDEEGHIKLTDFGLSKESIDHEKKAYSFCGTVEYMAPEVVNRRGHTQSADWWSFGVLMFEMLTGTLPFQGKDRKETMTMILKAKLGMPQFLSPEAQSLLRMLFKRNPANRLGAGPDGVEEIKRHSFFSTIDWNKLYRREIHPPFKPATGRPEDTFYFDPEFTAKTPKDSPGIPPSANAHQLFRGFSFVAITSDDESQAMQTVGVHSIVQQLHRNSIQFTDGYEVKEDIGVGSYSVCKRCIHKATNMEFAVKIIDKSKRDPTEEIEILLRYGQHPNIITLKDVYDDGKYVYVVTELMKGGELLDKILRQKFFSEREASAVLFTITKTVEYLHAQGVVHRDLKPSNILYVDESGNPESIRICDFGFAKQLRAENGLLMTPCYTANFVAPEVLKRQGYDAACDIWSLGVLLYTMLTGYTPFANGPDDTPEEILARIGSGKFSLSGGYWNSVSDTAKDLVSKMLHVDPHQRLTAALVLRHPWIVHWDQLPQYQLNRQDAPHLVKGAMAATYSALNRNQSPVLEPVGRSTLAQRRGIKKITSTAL

Usually IC50 stands for the point on the concentration scale where inhibition reaches its midpoint. One may read the inhibition in vivo as the drop in the measured response relative to a control, in per cent. As usually defined, the AUC(0-t) is the area under the concentration-time curve up to a stated or last time point. A low value points to low exposure. For the compound `Cc1ccc(NC(=O)c2ccc(C)c(C(F)(F)F)c2)cc1C#Cc1nn([C@H]2CC[C@H](O)CC2)c2ncnc(N)c12`, the Activity in the series on MDA-MB-231 [1] is on record as 13.48%; in the series on MDA-MB-231 [4], 91.3%; in [7] it was 3.4%; in the series on MDA-MB-231 [8], 2.42%; in the series on MDA-MB-231 [10] it was 5.05%; in series [12] it was “Non-Toxic”. The figures for the Activity entry (in series [13]; in the series on MDA-MB-231 [17]) were “Non-Toxic” and 67.94%, respectively. The inhibition entry with MDA-MB-231 [2] is “Active”. For the same compound, the remaining at 1 h, 1 µM in series [3] and in series [11] was over 90% in each case. The IC50 is 0.559 µM in [5]; 0.165 µM in [6]; 10 µM in the series with ZR-75-1; 10 µM in the series on PLC-PRF-5; over 10 µM in the series with HepG2; 0.899 µM in series [15]. In series [16], the IC50 was over 10 µM. In addition, the inhibition in vivo at 40 mg/kg/day with MDA-MB-435 was 100%. In the series on MDA-MB-231 [9], the outcome was Active. Moreover, the AUC(0-t) in [14] was found to be 2860 ng·h/mL.
